Measurements as given in ChEMBL document CHEMBL4130343, “Design, synthesis, and evaluation of benzofuran derivatives as novel anti-pancreatic carcinoma agents via interfering the hypoxia environment by targeting HIF-1α pathway” (Eur J Med Chem, 2017).
pIC50: −log10 of the molar value. Activity calls are given as the source filed them. The calls are words filed in the database; no cut-off is given here.

Tests used:
HCT-116 = test: Antiproliferative activity against human HCT116 cells after 48 hrs by MTT assay; type: functional, cell-based; settings: HCT-116, 48 h
How it was run: (§1)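 Cells were seeded at 5×10^5 cells/mL overnight and exposed to graded compound concentrations for 48 h. MTT (5 mg/mL stock) was added for 4 h at 37 °C, and formazan was dissolved in DMSO. Absorbance was read at 570 nm. IC₅₀ was fitted from the curves; values are mean ± SD, n = 3.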

A549 = test: Antiproliferative activity against human A549 cells after 48 hrs by MTT assay; type: functional, cell-based; settings: A549, 48 h; how it was run: as §1
MDA-MB-231 = test: Antiproliferative activity against human MDA-MB-231 cells after 48 hrs by MTT assay; type: functional, cell-based; settings: MDA-MB-231, 48 h; how it was run: as §1
[1] = Half life in rat at 10 mg/kg, po after 0.083 to 24 hrs by LC-MS/MS method; type: ADME, organism-based; settings: in vivo
[2] = AUC (0 to t) in rat at 10 mg/kg, po after 0.083 to 24 hrs by LC-MS/MS method; type: ADME, organism-based; set-up: dose 10 mg/kg, time upper 24 hr, time lower 0.083 hr, route oral; settings: in vivo
[3] = Oral bioavailability in rat at 10 mg/kg after 0.083 to 24 hrs by LC-MS/MS method; type: ADME, organism-based; settings: in vivo
[4] = Cmax in rat at 10 mg/kg, iv after 0.083 to 24 hrs by LC-MS/MS method; type: ADME, organism-based; set-up: dose 10 mg/kg, route intravenous; settings: in vivo
[5] = AUC (0 to t) in rat at 10 mg/kg, iv after 0.083 to 24 hrs by LC-MS/MS method; type: ADME, organism-based; set-up: time upper 24 hr, time lower 0.083 hr, dose 10 mg/kg, route intravenous; settings: in vivo
[6] = Half life in rat at 10 mg/kg, ip after 0.083 to 24 hrs by LC-MS/MS method; type: ADME, organism-based; settings: in vivo
[7] = Bioavailability in rat at 10 mg/kg, ip after 0.083 to 24 hrs by LC-MS/MS method; type: ADME, organism-based; settings: in vivo
[8] = Plasma concentration in rat at 10 mg/kg, iv after 36 hrs by LC-MS/MS method; type: ADME, organism-based
How it was run: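 Rats, n = 6 per group, each given a single 10 mg/kg dose. Blood was collected into heparinized tubes and centrifuged at 4 °C and 8000 rpm for 5 min. Plasma was analysed by LC–MS/MS.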

PANC-1 [9] = test: Induction of apoptosis in human PANC1 cells assessed as early apoptotic cells at 0.1 uM after 24 hrs by annexin V/propidium iodide staining-based flow cytometric method (reference value: 7.25%); type: functional
PANC-1 [10] = test: Induction of apoptosis in human PANC1 cells assessed as viable cells at 0.1 uM after 24 hrs by annexin V/propidium iodide staining-based flow cytometric method (reference value: 89.5%); type: functional; settings: PANC-1, 24 h, read-out: Activity
PANC-1 [11] = test: Induction of apoptosis in human PANC1 cells assessed as dead cells at 1 uM after 24 hrs by annexin V/propidium iodide staining-based flow cytometric method (reference value: 0.60%); type: functional
PANC-1 [12] = test: Induction of apoptosis in human PANC1 cells assessed as early apoptotic cells at 2 uM after 24 hrs by annexin V/propidium iodide staining-based flow cytometric method (reference value: 7.25%); type: functional
PANC-1 [13] = test: Induction of apoptosis in human PANC1 cells assessed as late apoptotic cells at 2 uM after 24 hrs by annexin V/propidium iodide staining-based flow cytometric method (reference value: 2.65%); type: functional
PANC-1 [14] = test: Induction of apoptosis in human PANC1 cells assessed as viable cells at 2 uM after 24 hrs by annexin V/propidium iodide staining-based flow cytometric method (reference value: 89.5%); type: functional; settings: PANC-1, 24 h, read-out: Activity
PANC-1 [15] = test: Induction of apoptosis in human PANC1 cells after 24 hrs by annexin V/propidium iodide staining-based flow cytometric method; type: functional, cell-based
PANC-1 [16] = test: Anticlonogenic activity against human PANC1 cells after 2 weeks by crystal violet staining-based assay; type: functional, cell-based
How it was run: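 PANC-1 cells were seeded at 100 cells/well overnight, then exposed to graded compound concentrations for 14 days with medium changed every three days. Colonies were fixed in 10% ethanol for 10 min and stained with 0.5% crystal violet in 25% ethanol for 10 min. Plates were dried and scanned.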

PANC-1 [17] = test: Induction of apoptosis in human PANC1 assessed as increase in cleaved PARP levels at 0.1 to 1 uM after 24 hrs by Western blot method; type: functional, cell-based
How it was run: (§2)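 PANC-1 cells were treated with graded compound concentrations for 24 h, then lysed. Proteins were separated by SDS-PAGE and blotted to PVDF. Blots were probed for PARP, cleaved PARP, caspase-3, cleaved caspase-3, caspase-9 and cleaved caspase-9, with GAPDH as loading control, and read by infrared imaging. Bands were quantified by densitometry as ratios normalized to GAPDH.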

PANC-1 [18] = test: Induction of apoptosis in human PANC1 assessed as decrease in caspase-9 levels at 0.1 to 1 uM after 24 hrs by Western blot method; type: functional, cell-based; how it was run: as §2
PANC-1 [19] = test: Induction of apoptosis in human PANC1 assessed as decrease in PARP levels at 0.1 to 1 uM after 24 hrs by Western blot method; type: functional, cell-based; how it was run: as §2
PANC-1 [20] = test: Antitumor activity against human PANC1 cells xenografted in nude mouse assessed as inhibition of tumor weight at 15 mg/kg, ip administered every 2 days for 21 days relative to vehicle-treated control; type: functional; settings: PANC-1, ip
How it was run: (§3)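 Female nude mice received 1×10^7 PANC-1 cells subcutaneously in the right flank. After 4 weeks, mice bearing tumors averaging 100 mm³ were randomized into five groups. Dosing was 15, 30 or 60 mg/kg i.p. every two days for 21 days. Tumor volume = width² × length/2; tumors were weighed at sacrifice, and body weight was monitored.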

PANC-1 [21] = test: Antitumor activity against human PANC1 cells xenografted in nude mouse assessed as decrease in tumor volume at 15 to 60 mg/kg, ip administered every 2 days for 21 days; type: functional, organism-based; how it was run: as §3
Mus musculus [22] = test: Toxicity in nude mouse xenografted with human PANC1 cells assessed as effect on body weight at 15 to 60 mg/kg, ip administered every 2 days for 21 days measured during compound dosing; type: organism-based; settings: in vivo
How it was run: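 Female nude mice were implanted s.c. in the right flank with 1×10^7 PANC-1 cells. After 4 weeks, mice with tumours averaging 100 mm³ were randomized into five groups. They were dosed i.p. at 15, 30 or 60 mg/kg every two days for 21 days and monitored for toxicity, tumour growth and body weight.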

[23] = target: Hypoxia-inducible factor 1-alpha (Homo sapiens) (UniProt Q16665); test: Inhibition of HIF-1alpha (unknown origin) expressed in HEK293 cells under hypoxia condition after 24 hrs by luciferase reporter gene assay; type: cell-based
Chain of Hypoxia-inducible factor 1-alpha (Homo sapiens) (Q16665 whole entry, looked up): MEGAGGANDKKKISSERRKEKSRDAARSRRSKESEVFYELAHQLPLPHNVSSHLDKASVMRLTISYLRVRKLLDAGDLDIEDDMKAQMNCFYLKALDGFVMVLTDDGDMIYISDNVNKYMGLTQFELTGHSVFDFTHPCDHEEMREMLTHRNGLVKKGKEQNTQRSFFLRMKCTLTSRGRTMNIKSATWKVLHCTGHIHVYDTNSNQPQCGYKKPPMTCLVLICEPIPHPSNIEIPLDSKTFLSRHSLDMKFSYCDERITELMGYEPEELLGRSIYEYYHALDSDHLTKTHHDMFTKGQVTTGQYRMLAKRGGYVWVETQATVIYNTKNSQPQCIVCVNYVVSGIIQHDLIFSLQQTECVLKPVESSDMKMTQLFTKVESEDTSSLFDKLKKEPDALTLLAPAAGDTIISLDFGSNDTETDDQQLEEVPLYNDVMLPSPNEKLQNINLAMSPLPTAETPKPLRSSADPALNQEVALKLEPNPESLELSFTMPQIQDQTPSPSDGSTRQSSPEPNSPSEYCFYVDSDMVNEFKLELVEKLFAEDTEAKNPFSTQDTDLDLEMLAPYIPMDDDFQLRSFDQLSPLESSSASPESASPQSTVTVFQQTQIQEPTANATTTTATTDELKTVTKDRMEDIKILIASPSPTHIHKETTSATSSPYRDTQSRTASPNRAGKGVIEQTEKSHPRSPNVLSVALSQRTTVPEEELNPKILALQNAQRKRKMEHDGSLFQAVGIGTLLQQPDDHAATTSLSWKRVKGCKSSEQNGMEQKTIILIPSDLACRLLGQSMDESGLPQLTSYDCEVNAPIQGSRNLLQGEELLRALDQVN
How it was run: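 HEK293 cells were co-transfected with HRE-luciferase and pRL-SV40 plasmids for 6 h. Cells were then treated with compound under hypoxia (1% O₂, 94% N₂, 5% CO₂, 37 °C) for 24 h. Activity was read by dual-luciferase assay on a luminometer.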

Mus musculus [24] = test: Downregulation of CD31 expression in human PANC1 cells xenografted in nude mouse at 15 to 60 mg/kg, ip administered every 2 days for 21 days by immunohistochemical method; type: functional, organism-based
How it was run: (§4)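 Tumors came from the PANC-1 nude-mouse xenografts dosed at 15, 30 or 60 mg/kg i.p. every two days for 21 days. Tumor sections were stained immunohistochemically with antibodies against CD31, HIF-1α and VEGF.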

Mus musculus [25] = test: Effect on HIF-1alpha expression in human PANC1 cells xenografted in nude mouse at 15 to 60 mg/kg, ip administered every 2 days for 21 days by immunohistochemical method; type: functional, organism-based; how it was run: as §4

## Cc1c(C(=O)NC2CCN(C)CC2)oc2ccc(N(Cc3ccc(Br)cc3)S(=O)(=O)c3ccc(Br)cc3)cc12
HCT-116
  pIC50: 5.74
A549
  pIC50: 5.57
MDA-MB-231
  pIC50: 5.72
[1]
  half-life: 6.63 h
[2]
  AUC(0-t): 1080 ng·h/mL
[3]
  bioavailability: 15%
[4]
  Cmax: 3100 ng/mL
[5]
  AUC(0-t): 7220 ng·h/mL
[6]
  half-life: 7.09 h
[7]
  bioavailability: 86.1%
[8]
  concentration at 36 h: > 10 ng/mL
PANC-1 [9]
  Activity: 4.45%
PANC-1 [10]
  viability at 0.1 µM: 85.5%
PANC-1 [11]
  Activity: 0.2%
PANC-1 [12]
  Activity: 3.7%
PANC-1 [13]
  Activity: 51.15%
PANC-1 [14]
  viability at 2 µM: 44.7%
PANC-1 [15]
  Activity: Dose-dependent effect
PANC-1 [16]
  Activity: Dose-dependent effect
PANC-1 [17]
  Activity: Active
PANC-1 [18]
  Activity: Active
PANC-1 [19]
  Activity: Active
PANC-1 [20]
  inhibition in vivo at 15 mg/kg: 39%
PANC-1 [21]
  Activity: Active
Mus musculus [22]
  Activity: Non-Toxic
[23]
  inhibition: Dose-dependent effect
Mus musculus [24]
  Activity: Active
Mus musculus [25]
  Activity: inactive
